The source made the active and inactive calls.
Columns and labels:
Homo sapiens = species: Homo sapiens; experiment: Cytotoxicity against human D425 cells at 39 nM after 72 hrs by Presto Blue assay; assay type: functional, cell-based
Outline: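 D425 and D458 medulloblastoma cells in DMEM high glucose with 20% FBS, seeded at 1000 cells/well in medium with 1% FBS. Twofold dilutions from 20 μM down to 39 nM. Exposed 3 days at 37 °C. Presto Blue added about 4 h before fluorescence read (540–570 nm). IC50 from % viability versus log concentration.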

[1] = target: Signal transducer and activator of transcription 3 (Homo sapiens) (UniProt P40763); experiment: Inhibition of STAT3 phosphorylation at Y705 residue in human BTSC 143EF cells at 1 to 10 uM after 24 hrs by Western blot method; assay type: cell-based
Outline: (§1)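 BTSCs dissociated to single cells and treated with drug or DMSO. Lysed in RIPA buffer with protease inhibitors. 20 μg lysate run on SDS-PAGE and transferred to nitrocellulose. Blocked in 5% milk, primary antibody overnight at 4 °C, then HRP secondary for 1 h.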

[2] = target: Signal transducer and activator of transcription 3 (Homo sapiens) (UniProt P40763); experiment: Inhibition of STAT3 phosphorylation at Y705 residue in human BTSC 147EF cells at 2 uM after 3 to 24 hrs by Western blot method; assay type: cell-based; outline: as §1
[3] = Tmax in NSG mouse at 20 mg/kg, ip administered as single dose by HPLC-MS/MS analysis; assay type: ADME, organism-based; conditions: in vivo
Outline: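 NSG mice received a single 20 mg/kg IP injection in Cremophor EL/EtOH (1:1, 4% final volume)/sterile saline. Tail-vein blood was taken at 0.5, 1, 2, 4, 8 and 24 h, and compound was quantified in plasma (n = 2).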

Panc1005 [4] = experiment: Cytotoxicity against human Panc 10.05 cells assessed as reduction in tumor spheroid area after 72 hrs in presence of human CAF19 cells by Alamar Blue assay; assay type: functional, cell-based; conditions: Panc1005, 72 h
Outline: (§2)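 3D spheroids of patient-derived PDAC cells (tomato red) alone or with CAF19 cells, plus CAF cultures. Imaging read-outs: area is the μ2 of objects above a tomato red intensity threshold; intensity is summed red or green pixel fluorescence after background removal. n = 3–5.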

[5] = Selectivity ratio of IC50 for human CAF19 cells to IC50 for human Panc 10.05 cells
[6] = target: Histone deacetylase 11 (Homo sapiens) (UniProt Q96DB2); experiment: Inhibition of recombinant human HDAC11 expressed in SF9 baculoviral system at 10 uM using FAM-labeled acetylated peptide as substrate by EMSA relative to control
Outline: (§3)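 Full-length recombinant human HDACs from an Sf9 baculovirus system. Single-point screen at 10 μM by microfluidic mobility-shift assay with FAM-labeled acetylated peptide substrate. Buffer: 100 mM HEPES pH 7.5, 25 mM KCl, 0.1% BSA, 0.01% Triton X-100, 1% DMSO. % inhibition from product/(substrate + product) against no-inhibitor and no-enzyme controls.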

[7] = Drug uptake in NSG mouse serum at 20 mg/kg, ip administered as single dose and measured at 2 hrs by HPLC-MS/MS analysis; assay type: ADME, organism-based; conditions: read-out: Drug uptake
Outline: (§4)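 NSG mice given a single 20 mg/kg IP dose in Cremophor EL/EtOH (1:1, 4% final volume)/sterile saline. Tail-vein blood at 0.5, 1, 2, 4, 8 and 24 h, n = 2. Drug quantified in serum/plasma. Half-life and clearance calculated assuming 100% bioavailability.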

[8] = Selectivity ratio of IC50 for human CAF19 cells to IC50 for human Pa03C cells
[9] = Drug recovery in CD1 mouse plasma after 6 hrs by LC-ESI MS analysis; assay type: ADME, cell-free; conditions: read-out: Drug recovery
Panc1005 [10] = experiment: Cytotoxicity against human Panc 10.05 cells assessed as reduction in tumor spheroid area after 72 hrs by Alamar Blue assay; assay type: functional, cell-based; conditions: Panc1005, 72 h; outline: as §2
[11] = Clearance in NSG mouse at 20 mg/kg, ip administered as single dose by HPLC-MS/MS analysis; assay type: ADME, organism-based; conditions: in vivo; outline: as §4
Panc1005 [12] = experiment: Cytotoxicity against human Panc 10.05 monolayer cells assessed as reduction in tumor spheroid intensity after 72 hrs by Alamar Blue assay; assay type: functional, cell-based; conditions: Panc1005, 72 h
Outline: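 Monolayer proliferation of STR-authenticated, mycoplasma-checked patient-derived PDAC lines and mouse KPC cells. Plated at 2000 cells/well, treated 72 h, read by alamarBlue. At least triplicate, n = 3–5.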

[13] = Drug uptake in NSG mouse serum at 20 mg/kg, ip administered as single dose and measured at 24 hrs by HPLC-MS/MS analysis; assay type: ADME, organism-based; conditions: read-out: Drug uptake; outline: as §4
MDA-MB-231 = experiment: Cytotoxicity against human MDA-MB-231 cells after 72 hrs by CellTiter-Blue assay; assay type: functional, cell-based; conditions: MDA-MB-231, 72 h
Outline: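 MDA-MB-231 cells in DMEM with 10% FBS, 10 000 cells/well, treated after 24 h. Twofold dilutions from 50.0 μM, in triplicate, 0.5% DMSO vehicle. 72 h at 37 °C. CellTiter-Blue fluorescence read at 560/590 nm. IC50 by nonlinear regression.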

[14] = Toxicity in NSG mouse assessed as body weight loss at 60 mg/kg, ip administered daily for 4 to 5 days; assay type: organism-based; conditions: in vivo
Outline: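 NSG mice were dosed IP daily across a range of doses for 4–5 days (n = 6). Animals were weighed before and after dosing, and toxicity was scored as percentage body-weight loss.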

[15] = Drug uptake in NSG mouse serum at 40 mg/kg, ip administered daily for 5 days by HPLC-MS/MS analysis; assay type: ADME, organism-based; conditions: read-out: Drug uptake
Outline: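 NSG mice dosed IP once daily for 5 days at 10 or 40 mg/kg, n = 6. Blood collected 5 h after the final injection for serum drug concentration, reported ± SD.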

[16] = Drug uptake in NSG mouse serum at 20 mg/kg, ip administered as single dose and measured at 4 hrs by HPLC-MS/MS analysis; assay type: ADME, organism-based; conditions: read-out: Drug uptake; outline: as §4
[17] = target: Histone deacetylase 1 (Homo sapiens) (UniProt Q13547); experiment: Inhibition of recombinant human HDAC1 expressed in SF9 baculoviral system at 10 uM using FAM-labeled acetylated peptide as substrate by EMSA relative to control; outline: as §3
Pa03C [18] = experiment: Cytotoxicity against human Pa03C cells assessed as reduction in tumor spheroid area after 72 hrs by Alamar Blue assay; assay type: functional, cell-based; outline: as §2
Pa03C [19] = experiment: Cytotoxicity against human Pa03C cells assessed as reduction in tumor spheroid intensity after 72 hrs by Alamar Blue assay; assay type: functional, cell-based; outline: as §2
[20] = Cytotoxicity against human MRC9 cells at 50 uM after 72 hrs by CellTiter-Blue assay; assay type: cell-based
Outline: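 Cells in 10% FBS medium, 10 000 cells/well, treated 24 h after plating. Twofold dilution series from a 50.0 μM top dose to 0.097656 μM, in triplicate, 0.5% DMSO vehicle. 72 h at 37 °C, 5% CO2. CellTiter-Blue for 1–4 h, fluorescence 560/590 nm. IC50 by nonlinear regression.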

[21] = Half life in NSG mouse at 20 mg/kg, ip administered as single dose by HPLC-MS/MS analysis; assay type: ADME, organism-based; conditions: in vivo; outline: as §4
[22] = Cytotoxicity against human […] cells assessed as reduction in tumor spheroid area after 72 hrs by Alamar Blue assay; assay type: cell-based; outline: as §2
Mus musculus = experiment: Antitumor activity against mouse KPC cells allografted in […] C57BI/6 mouse assessed as mean survival time at 50 mg/kg, ip administered daily for 5 days per week for 1 month starting on day 7 post implantation (reference value: 29.5 days); assay type: functional, organism-based

Chain of Signal transducer and activator of transcription 3 (Homo sapiens) (P40763 whole entry): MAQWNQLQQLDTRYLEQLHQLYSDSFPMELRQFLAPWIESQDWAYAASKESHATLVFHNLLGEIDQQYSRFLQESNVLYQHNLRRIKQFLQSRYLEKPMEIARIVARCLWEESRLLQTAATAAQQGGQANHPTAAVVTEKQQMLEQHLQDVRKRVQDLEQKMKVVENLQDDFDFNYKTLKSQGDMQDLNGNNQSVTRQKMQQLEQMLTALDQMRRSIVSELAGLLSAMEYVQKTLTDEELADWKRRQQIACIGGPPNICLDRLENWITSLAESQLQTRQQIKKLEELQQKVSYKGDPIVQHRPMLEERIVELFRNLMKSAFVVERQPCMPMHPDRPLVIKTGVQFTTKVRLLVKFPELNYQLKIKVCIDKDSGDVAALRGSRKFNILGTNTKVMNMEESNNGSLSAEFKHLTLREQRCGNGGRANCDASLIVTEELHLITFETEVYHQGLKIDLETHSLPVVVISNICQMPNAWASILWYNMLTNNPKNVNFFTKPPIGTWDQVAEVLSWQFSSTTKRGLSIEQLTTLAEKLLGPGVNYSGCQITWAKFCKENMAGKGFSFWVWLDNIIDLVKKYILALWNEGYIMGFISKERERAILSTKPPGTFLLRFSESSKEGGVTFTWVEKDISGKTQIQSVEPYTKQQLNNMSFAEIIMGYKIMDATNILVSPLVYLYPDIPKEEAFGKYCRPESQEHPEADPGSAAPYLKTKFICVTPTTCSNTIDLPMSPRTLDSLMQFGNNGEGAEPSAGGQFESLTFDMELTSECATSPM
Chain of Histone deacetylase 1 (Homo sapiens) (Q13547 whole entry): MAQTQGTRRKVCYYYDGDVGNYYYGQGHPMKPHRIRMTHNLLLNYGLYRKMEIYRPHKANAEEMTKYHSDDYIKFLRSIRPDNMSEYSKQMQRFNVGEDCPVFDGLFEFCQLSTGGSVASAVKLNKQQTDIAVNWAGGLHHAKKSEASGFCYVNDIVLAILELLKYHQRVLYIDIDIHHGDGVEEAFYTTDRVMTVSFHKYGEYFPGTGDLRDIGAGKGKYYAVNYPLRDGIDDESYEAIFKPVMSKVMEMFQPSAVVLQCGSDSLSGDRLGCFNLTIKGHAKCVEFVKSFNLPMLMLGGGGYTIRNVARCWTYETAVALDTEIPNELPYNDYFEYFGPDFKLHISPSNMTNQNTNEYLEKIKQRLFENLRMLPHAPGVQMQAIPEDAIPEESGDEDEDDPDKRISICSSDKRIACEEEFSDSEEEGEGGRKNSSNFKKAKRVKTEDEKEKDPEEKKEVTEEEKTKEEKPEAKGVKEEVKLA
Chain of Histone deacetylase 11 (Homo sapiens) (Q96DB2 whole entry): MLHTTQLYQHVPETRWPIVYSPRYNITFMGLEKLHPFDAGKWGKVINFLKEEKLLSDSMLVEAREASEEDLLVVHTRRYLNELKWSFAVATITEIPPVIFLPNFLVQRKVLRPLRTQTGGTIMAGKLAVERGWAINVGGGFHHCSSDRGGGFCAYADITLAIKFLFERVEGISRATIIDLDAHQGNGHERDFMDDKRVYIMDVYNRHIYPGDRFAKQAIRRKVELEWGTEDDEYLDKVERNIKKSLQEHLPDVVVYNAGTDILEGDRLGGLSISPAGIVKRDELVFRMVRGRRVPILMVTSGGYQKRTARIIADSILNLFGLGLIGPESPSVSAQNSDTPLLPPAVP

Q: Which Activity (Homo sapiens) does the source give for `CC(C)(C)c1ccc(CN(C(=O)CN(Cc2c(F)c(F)c(F)c(F)c2F)S(=O)(=O)c2ccc(F)cc2)c2ccc(C(=O)NO)cc2)cc1` here?
A: Active

Q: And the inhibition [1]?
A: inactive

Q: And the inhibition [2]?
A: inactive

Q: What about the Tmax [3] of the same compound?
A: 0.5 h

Q: And the IC50 (Panc1005 [4])?
A: 940 nM

Q: And the “Ratio IC50” value [5]?
A: 5 - 6

Q: What about the inhibition [6] of the same compound?
A: 97%

Q: What about the concentration at 2 h [7] of the same compound?
A: 5390 ng/mL

Q: And the “Ratio IC50” value [8]?
A: 5 - 6

Q: What about the remaining at 6 h [9] of the same compound?
A: 16 to 20%

Q: What about the IC50 (Panc1005 [10]) of the same compound?
A: 970 nM

Q: What about the CL/F [11] of the same compound?
A: 0.0667 mL/min

Q: What about the IC50 (Panc1005 [12]) of the same compound?
A: 3900 nM

Q: And the concentration at 24 h [13]?
A: 265 ng/mL

Q: And the IC50 (MDA-MB-231)?
A: 2720 nM

Q: What about the Activity [14] of the same compound?
A: Non-Toxic

Q: And the concentration at 120 h [15]?
A: 2640 nM

Q: What about the concentration at 4 h [16] of the same compound?
A: 3660 ng/mL

Q: What about the inhibition [17] of the same compound?
A: 72%

Q: And the IC50 (Pa03C [18])?
A: 1220 nM

Q: And the IC50 (Pa03C [19])?
A: 1330 nM

Q: What about the Activity [20] of the same compound?
A: Non-Toxic

Q: And the half-life [21]?
A: 5 h

Q: And the IC50 [22]?
A: 4700 to 7800 nM

Q: What about the Activity (Mus musculus) of the same compound?
A: inactive
